Molecular target: T1, Toll-like receptor 4 (Mus musculus) (UniProt Q9QUK6)
T1 sequence (whole entry): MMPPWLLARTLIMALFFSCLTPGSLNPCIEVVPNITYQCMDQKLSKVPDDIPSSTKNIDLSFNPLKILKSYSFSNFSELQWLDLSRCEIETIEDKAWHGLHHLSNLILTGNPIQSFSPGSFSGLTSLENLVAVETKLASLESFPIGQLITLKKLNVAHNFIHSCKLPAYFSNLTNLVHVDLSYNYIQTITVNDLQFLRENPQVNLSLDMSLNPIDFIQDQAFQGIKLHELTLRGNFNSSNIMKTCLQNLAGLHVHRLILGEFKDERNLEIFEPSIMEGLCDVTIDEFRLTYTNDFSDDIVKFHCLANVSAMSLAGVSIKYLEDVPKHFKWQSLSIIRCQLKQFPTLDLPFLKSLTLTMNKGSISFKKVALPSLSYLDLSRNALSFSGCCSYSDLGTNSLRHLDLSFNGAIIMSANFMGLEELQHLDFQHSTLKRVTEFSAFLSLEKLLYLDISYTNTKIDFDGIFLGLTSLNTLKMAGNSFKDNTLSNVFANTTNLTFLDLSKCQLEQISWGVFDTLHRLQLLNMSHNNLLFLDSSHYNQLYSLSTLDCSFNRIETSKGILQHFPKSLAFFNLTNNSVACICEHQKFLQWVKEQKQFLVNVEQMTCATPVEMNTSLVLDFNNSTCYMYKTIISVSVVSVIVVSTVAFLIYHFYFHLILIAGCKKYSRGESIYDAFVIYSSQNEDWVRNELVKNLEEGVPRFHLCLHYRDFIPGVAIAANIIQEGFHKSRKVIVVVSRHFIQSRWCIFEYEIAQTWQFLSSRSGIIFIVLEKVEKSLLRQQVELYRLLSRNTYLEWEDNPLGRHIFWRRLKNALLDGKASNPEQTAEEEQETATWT
Assay: Agonist activity at TLR4 in C57BL/6 mouse primary BMDC assessed as induction of IL-6 release at 5 uM after 18 hrs by ELISA relative to N-cyclohexyl-2-(5-methyl-4-oxo-3-phenyl-4,5-dihydro-3H-pyrimido[5,4-b]indol-2-ylthio)acetamide
Details: not given

Q: For `CCCCCCCC(=O)Nc1ccc2c(c1)c1nc(SCC(=O)NC3CCCCC3)n(-c3ccccc3)c(=O)c1n2C`, which Activity is on record?
A: 0%

Q: For `Cn1c2ccc(I)cc2c2nc(SCC(=O)NC3CCCCC3)n(-c3ccccc3)c(=O)c21`, which Activity is on record?
A: 74%

Q: Which Activity does the source give for `Cn1c2c(c3nc(SCC(=O)NC4CCCCC4)n(-c4ccccc4)c(=O)c31)CCCC2` here?
A: 65%

Q: Which Activity does the source give for `C#Cc1ccc2c(c1)c1nc(SCC(=O)NC3CCCCC3)n(-c3ccccc3)c(=O)c1n2C` here?
A: 92%

Q: With `Cn1c2ccccc2c2nc(NCCC(=O)NC3CCCCC3)n(-c3ccccc3)c(=O)c21` as the molecule, how does the Activity read?
A: 0%

Q: With `Cn1c2ccc(NC(=O)c3ccccc3)cc2c2nc(SCC(=O)NC3CCCCC3)n(-c3ccccc3)c(=O)c21` as the molecule, how does the Activity read?
A: 7%

Q: Which Activity does the source give for `Cn1c2ccc(C#C[Si](C)(C)C)cc2c2nc(SCC(=O)NC3CCCCC3)n(-c3ccccc3)c(=O)c21` here?
A: 78%

Molecular target: T1, Toll-like receptor 4 (Mus musculus)
Assay: Agonist activity at mouse TLR4 expressed in HEK293 blue cells assessed as induction of NF-kappaB activation-mediated SEAP production by measuring AUC after 20 to 24 hrs by colorimetric assay relative to N-cyclohexyl-2-(5-methyl-4-oxo-3-phenyl-4,5-dihydro-3H-pyrimido[5,4-b]indol-2-ylthio)acetamide
Format: cell-based
Details: not given

Q: For `CCCCCCCC(=O)Nc1ccc2c(c1)c1nc(SCC(=O)NC3CCCCC3)n(-c3ccccc3)c(=O)c1n2C`, which Activity is on record?
A: 1%

Q: Which Activity does the source give for `Cn1c2ccc(I)cc2c2nc(SCC(=O)NC3CCCCC3)n(-c3ccccc3)c(=O)c21` here?
A: 104%

Q: Which Activity does the source give for `Cn1c2c(c3nc(SCC(=O)NC4CCCCC4)n(-c4ccccc4)c(=O)c31)CCCC2` here?
A: 13%

Q: With `C#Cc1ccc2c(c1)c1nc(SCC(=O)NC3CCCCC3)n(-c3ccccc3)c(=O)c1n2C` as the molecule, how does the Activity read?
A: 92%

Q: For `Cn1c2ccccc2c2nc(NCCC(=O)NC3CCCCC3)n(-c3ccccc3)c(=O)c21`, which Activity is on record?
A: 2%

Q: With `Cn1c2ccc(NC(=O)c3ccccc3)cc2c2nc(SCC(=O)NC3CCCCC3)n(-c3ccccc3)c(=O)c21` as the molecule, how does the Activity read?
A: 2%

Q: Which Activity does the source give for `Cn1c2ccc(C#C[Si](C)(C)C)cc2c2nc(SCC(=O)NC3CCCCC3)n(-c3ccccc3)c(=O)c21` here?
A: 85%

Molecular target: T2, Toll-like receptor 4 (Homo sapiens, UniProt O00206)
Assay: Agonist activity at human TLR4 expressed in HEK293 blue cells assessed as induction of NF-kappaB activation-mediated SEAP production after 20 to 24 hrs by colorimetric assay
Format: cell-based
Details: not given
Summary of the method: (§1)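 HEK-Blue cells expressing human or mouse TLR4, 2.5 × 10⁴/well in DMEM with 10% FBS, pyruvate, glutamine and antibiotics. Graded doses from 20 mM DMSO stocks, final DMSO 0.05%. Supernatants harvested after 20–24 h; SEAP read by colorimetric substrate at 630 nm. EC50 taken as the concentration giving 50% of maximal activation. LPS 100 ng/mL served as positive control.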

T2 sequence (O00206 whole entry): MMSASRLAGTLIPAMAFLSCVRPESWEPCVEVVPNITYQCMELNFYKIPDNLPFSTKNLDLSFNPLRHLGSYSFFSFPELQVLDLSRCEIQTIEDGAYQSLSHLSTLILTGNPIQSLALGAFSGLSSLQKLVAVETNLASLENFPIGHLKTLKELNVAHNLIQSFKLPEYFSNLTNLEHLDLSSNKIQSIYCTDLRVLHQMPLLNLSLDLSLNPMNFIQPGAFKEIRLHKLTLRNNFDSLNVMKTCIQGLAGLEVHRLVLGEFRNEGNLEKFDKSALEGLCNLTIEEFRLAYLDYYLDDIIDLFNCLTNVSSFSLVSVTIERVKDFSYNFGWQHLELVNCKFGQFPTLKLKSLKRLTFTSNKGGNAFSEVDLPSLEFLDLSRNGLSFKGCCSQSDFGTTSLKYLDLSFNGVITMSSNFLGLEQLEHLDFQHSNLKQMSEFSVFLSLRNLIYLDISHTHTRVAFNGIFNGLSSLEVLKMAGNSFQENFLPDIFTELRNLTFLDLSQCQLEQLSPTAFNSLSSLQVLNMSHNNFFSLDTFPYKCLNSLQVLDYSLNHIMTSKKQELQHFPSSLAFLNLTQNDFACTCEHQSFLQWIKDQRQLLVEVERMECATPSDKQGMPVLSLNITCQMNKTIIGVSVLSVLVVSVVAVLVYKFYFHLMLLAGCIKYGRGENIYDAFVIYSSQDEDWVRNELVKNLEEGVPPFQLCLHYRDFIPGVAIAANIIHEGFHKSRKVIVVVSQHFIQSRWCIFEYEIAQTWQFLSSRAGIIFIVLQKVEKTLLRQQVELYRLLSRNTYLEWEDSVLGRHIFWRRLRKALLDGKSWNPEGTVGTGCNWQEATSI

Q: For `CCCCCCCC(=O)Nc1ccc2c(c1)c1nc(SCC(=O)NC3CCCCC3)n(-c3ccccc3)c(=O)c1n2C`, which EC50 is on record?
A: > 10 µM

Q: For `Cn1c2ccc(I)cc2c2nc(SCC(=O)NC3CCCCC3)n(-c3ccccc3)c(=O)c21`, which EC50 is on record?
A: 3.75 µM

Q: Which EC50 does the source give for `Cn1c2c(c3nc(SCC(=O)NC4CCCCC4)n(-c4ccccc4)c(=O)c31)CCCC2` here?
A: > 10 µM

Q: Which EC50 does the source give for `C#Cc1ccc2c(c1)c1nc(SCC(=O)NC3CCCCC3)n(-c3ccccc3)c(=O)c1n2C` here?
A: 3.27 µM

Q: For `Cn1c2ccccc2c2nc(NCCC(=O)NC3CCCCC3)n(-c3ccccc3)c(=O)c21`, which EC50 is on record?
A: > 10 µM

Q: Which EC50 does the source give for `Cn1c2ccc(NC(=O)c3ccccc3)cc2c2nc(SCC(=O)NC3CCCCC3)n(-c3ccccc3)c(=O)c21` here?
A: > 10 µM

Q: For `Cn1c2ccc(C#C[Si](C)(C)C)cc2c2nc(SCC(=O)NC3CCCCC3)n(-c3ccccc3)c(=O)c21`, which EC50 is on record?
A: > 10 µM

Test system: not listed separately
Assay: Cytotoxicity against C57BL/6 mouse primary BMDC assessed as cell viability at 5 uM after 18 hrs by MTT assay relative to control
Format: cell-based
Details: primary BMDC (bone marrow-derived dendritic cells), read-out: Activity

Q: For `CCCCCCCC(=O)Nc1ccc2c(c1)c1nc(SCC(=O)NC3CCCCC3)n(-c3ccccc3)c(=O)c1n2C`, which viability at 18 h, 5 µM is on record?
A: 35%

Q: Which viability at 18 h, 5 µM does the source give for `Cn1c2ccc(I)cc2c2nc(SCC(=O)NC3CCCCC3)n(-c3ccccc3)c(=O)c21` here?
A: 75%

Q: For `Cn1c2c(c3nc(SCC(=O)NC4CCCCC4)n(-c4ccccc4)c(=O)c31)CCCC2`, which viability at 18 h, 5 µM is on record?
A: 106%

Q: For `C#Cc1ccc2c(c1)c1nc(SCC(=O)NC3CCCCC3)n(-c3ccccc3)c(=O)c1n2C`, which viability at 18 h, 5 µM is on record?
A: 81%

Q: For `Cn1c2ccccc2c2nc(NCCC(=O)NC3CCCCC3)n(-c3ccccc3)c(=O)c21`, which viability at 18 h, 5 µM is on record?
A: 92%

Q: For `Cn1c2ccc(NC(=O)c3ccccc3)cc2c2nc(SCC(=O)NC3CCCCC3)n(-c3ccccc3)c(=O)c21`, which viability at 18 h, 5 µM is on record?
A: 43%

Q: Which viability at 18 h, 5 µM does the source give for `Cn1c2ccc(C#C[Si](C)(C)C)cc2c2nc(SCC(=O)NC3CCCCC3)n(-c3ccccc3)c(=O)c21` here?
A: 73%

Molecular target: T3, Toll-like receptor 4 (Mus musculus, UniProt Q9QUK6)
T3 sequence (Q9QUK6 whole entry): T1 sequence (whole entry)
Assay: Agonist activity at mouse TLR4 expressed in HEK293 blue cells assessed as induction of NF-kappaB activation-mediated SEAP production after 20 to 24 hrs by colorimetric assay
Format: cell-based
Details: not given
Summary of the method: as §1

Q: Which EC50 does the source give for `CCCCCCCC(=O)Nc1ccc2c(c1)c1nc(SCC(=O)NC3CCCCC3)n(-c3ccccc3)c(=O)c1n2C` here?
A: > 10 µM

Q: Which EC50 does the source give for `Cn1c2ccc(I)cc2c2nc(SCC(=O)NC3CCCCC3)n(-c3ccccc3)c(=O)c21` here?
A: 2.51 µM

Q: Which EC50 does the source give for `Cn1c2c(c3nc(SCC(=O)NC4CCCCC4)n(-c4ccccc4)c(=O)c31)CCCC2` here?
A: > 10 µM

Q: For `C#Cc1ccc2c(c1)c1nc(SCC(=O)NC3CCCCC3)n(-c3ccccc3)c(=O)c1n2C`, which EC50 is on record?
A: 2.74 µM

Q: For `Cn1c2ccccc2c2nc(NCCC(=O)NC3CCCCC3)n(-c3ccccc3)c(=O)c21`, which EC50 is on record?
A: > 10 µM

Q: Which EC50 does the source give for `Cn1c2ccc(NC(=O)c3ccccc3)cc2c2nc(SCC(=O)NC3CCCCC3)n(-c3ccccc3)c(=O)c21` here?
A: > 10 µM

Q: Which EC50 does the source give for `Cn1c2ccc(C#C[Si](C)(C)C)cc2c2nc(SCC(=O)NC3CCCCC3)n(-c3ccccc3)c(=O)c21` here?
A: 3.3 µM

Molecular target: T2, Toll-like receptor 4
Assay: Agonist activity at human TLR4 expressed in HEK293 blue cells assessed as induction of NF-kappaB activation-mediated SEAP production by measuring AUC after 20 to 24 hrs by colorimetric assay relative to N-cyclohexyl-2-(5-methyl-4-oxo-3-phenyl-4,5-dihydro-3H-pyrimido[5,4-b]indol-2-ylthio)acetamide
Format: cell-based
Details: not given

Q: For `CCCCCCCC(=O)Nc1ccc2c(c1)c1nc(SCC(=O)NC3CCCCC3)n(-c3ccccc3)c(=O)c1n2C`, which Activity is on record?
A: 15%

Q: With `Cn1c2ccc(I)cc2c2nc(SCC(=O)NC3CCCCC3)n(-c3ccccc3)c(=O)c21` as the molecule, how does the Activity read?
A: 204%

Q: For `Cn1c2c(c3nc(SCC(=O)NC4CCCCC4)n(-c4ccccc4)c(=O)c31)CCCC2`, which Activity is on record?
A: 8%

Q: For `C#Cc1ccc2c(c1)c1nc(SCC(=O)NC3CCCCC3)n(-c3ccccc3)c(=O)c1n2C`, which Activity is on record?
A: 107%

Q: With `Cn1c2ccccc2c2nc(NCCC(=O)NC3CCCCC3)n(-c3ccccc3)c(=O)c21` as the molecule, how does the Activity read?
A: 8%

Q: With `Cn1c2ccc(NC(=O)c3ccccc3)cc2c2nc(SCC(=O)NC3CCCCC3)n(-c3ccccc3)c(=O)c21` as the molecule, how does the Activity read?
A: 26%

Q: For `Cn1c2ccc(C#C[Si](C)(C)C)cc2c2nc(SCC(=O)NC3CCCCC3)n(-c3ccccc3)c(=O)c21`, which Activity is on record?
A: 87%
